The MIC is the lowest concentration that inhibits growth of the organism. A low value points to inhibition by little substance. As usually defined, the ED50 is the midpoint of the dose-response relation. A lower ED50 goes with greater potency.

Format in all cases: functional
In test [1] the test system is Pseudomonas aeruginosa. Briefly: Minimum inhibitory concentration against Pseudomonas aeruginosa ATCC 27853. Put shortly: (§1)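 Broth MIC determination: serial 2-fold dilutions in Mueller-Hinton broth by standard methodology; the lowest concentration inhibiting growth is reported as the MIC, in nmol/mL.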
In test [2] the test system is Pseudomonas aeruginosa. In words: Evaluated for the minimum inhibitory concentration against Pseudomonas aeruginosa 18S/H (Class Id beta-lactamase overproducer). A digest of the protocol:
(§2)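 MIC by serial 2-fold dilution in Mueller-Hinton broth; results given as minimum inhibitory concentrations (nmol/mL).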

Test [3] concerns Proteus vulgaris. Briefly: Minimum inhibitory concentration against Proteus vulgaris 1028 BC (Class Ic beta-lactamase overproducer). A digest of the protocol:
as §1

For a further test, the system named is Staphylococcus aureus. In words: Minimum inhibitory concentration against Staphylococcus aureus 95 (Methicillin-resistant, high-level beta-lactamase producer). A digest of the protocol: (§3)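 Serial 2-fold broth dilution in Mueller-Hinton broth, run by standard methodology; read-out is the minimum inhibitory concentration (MIC).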
Test [4] relates to Escherichia coli. Briefly: Evaluated for the minimum inhibitory concentration against Escherichia coli TEM-1. A digest of the protocol: as §3
The subject of test [5] is Streptococcus pyogenes. In words: Minimum inhibitory concentration against Streptococcus pyogenes 4. A digest of the protocol:
as §1

Test [6] relates to Streptococcus pneumoniae. In words: Minimum inhibitory concentration against Streptococcus pneumoniae 6301. Put shortly:
as §1

Test [7] concerns Pseudomonas aeruginosa. Briefly: Evaluated for the minimum inhibitory concentration against Pseudomonas aeruginosa 18S/H ( Class Id beta-lactamase overproducer). Put shortly: as §2
The test system of test [8] is Proteus vulgaris. Briefly: Evaluated for the minimum inhibitory concentration against Proteus vulgaris 1028 BC. Put shortly:
as §3

For a further test, the system named is Enterobacter cloacae. In words: Evaluated for the minimum inhibitory concentration against Enterobacter cloacae P99. Put shortly: as §3
The next test relates to Micrococcus luteus. In words: Evaluated for in Vitro activity against Micrococcus luteus PCI. Put shortly: as §2
The test system of test [9] is Streptococcus pneumoniae. Briefly: Evaluated for in Vitro activity against Streptococcus pneumoniae 6301. A digest of the protocol: as §2
The test system of test [10] is Escherichia coli. Briefly: Evaluated for in Vitro activity against Escherichia coli DC-O. Put shortly: as §2
Test [11] deals with Proteus vulgaris. In words: Evaluated for the minimum inhibitory concentration against Proteus vulgaris 1028 BC (Class Ic beta-lactamase overproducer. Put shortly:
as §2

For test [12], the system named is Escherichia coli. In words: Evaluated for the minimum inhibitory concentration against Escherichia coli UB 1005. A digest of the protocol:
as §2

In test [13] the test system is Escherichia coli. In words: Evaluated for the in vivo activity in mice against Escherichia coli 257.
Test [14] has as its system Streptococcus pyogenes. In words: Evaluated for the in vivo activity in mice against streptococcus pyogenes 4.

Values after ≈ are worked out from the molar mass of the structure shown.

With `CCn1cc(C(=O)OCC2=C(C(=O)O)N3C(=O)[C@@H](NC(=O)Cc4cccs4)C3SC2)c(=O)c2cc3c(cc21)OCO3` (some centres not stated), the MIC in the test on Pseudomonas aeruginosa [1] is over 128 µg/mL; with Pseudomonas aeruginosa [2] it was 8 µg/mL (≈ 13.4 µM); against Proteus vulgaris [3], 0.25 µg/mL (≈ 0.418 µM); in the test with Staphylococcus aureus it was 4 µg/mL (≈ 6.69 µM).
In the case of `CCn1cc(C(=O)O)c(=O)c2ccc(C)nc21` [NALIDIXIC ACID], the minimal inhibitory concentration (MIC) is 4 µg/mL (≈ 17.2 µM) in the test on Escherichia coli [4]; 128 µg/mL (≈ 551 µM) against Streptococcus pyogenes [5]; 128 µg/mL (≈ 551 µM) in the test on Pseudomonas aeruginosa [1]; 32 µg/mL (≈ 138 µM) in the test on Pseudomonas aeruginosa [2]; 2 µg/mL (≈ 8.61 µM) in the test with Proteus vulgaris [3]; 128 µg/mL (≈ 551 µM) with Streptococcus pneumoniae [6]. Moreover, the lowest concentration to inhibit growth against Staphylococcus aureus (MIC) was 8 µg/mL (≈ 34.4 µM).
As for `O=C(COc1ccccc1)N[C@@H]1C(=O)N2C(C(=O)O)=C(COC(=O)c3cn(-c4ccc(F)cc4)c4cc5c(cc4c3=O)OCO5)CSC12` (some centres not stated), the MIC against Streptococcus pyogenes [5] was 2 µg/mL (≈ 2.97 µM); in the test with Pseudomonas aeruginosa [1], over 128 µg/mL; against Pseudomonas aeruginosa [7], 64 µg/mL (≈ 95 µM); in the test with Streptococcus pneumoniae [6] it was 1 µg/mL (≈ 1.48 µM); with Staphylococcus aureus, 64 µg/mL (≈ 95 µM); against Proteus vulgaris [8] it was 64 µg/mL (≈ 95 µM).
Consider `CCn1cc(C(=O)O)c(=O)c2cc3c(cc21)OCO3` [OXOLINIC ACID], for which the MIC against Escherichia coli [4] was 0.25 µg/mL (≈ 0.957 µM); in the test with Streptococcus pyogenes [5] it was over 128 µg/mL; against Pseudomonas aeruginosa [1], 64 µg/mL (≈ 245 µM); with Pseudomonas aeruginosa [7], 4 µg/mL (≈ 15.3 µM); in the test on Streptococcus pneumoniae [6], over 128 µg/mL; in the test with Staphylococcus aureus, 2 µg/mL (≈ 7.66 µM). In addition, the figures for the minimum inhibitory concentration (MIC) against Enterobacter cloacae and in the test with Proteus vulgaris [8] were 0.5 µg/mL (≈ 1.91 µM) and 0.063 µg/mL (≈ 0.241 µM), respectively.
With `CO/N=C(/C(=O)N[C@@H]1C(=O)N2C(C(=O)O)=C(CO)CSC12)c1csc(N)n1` (some centres not stated), the values for the MIC in the test on Micrococcus luteus, in the test with Streptococcus pneumoniae [9] and in the test on Escherichia coli [10] were 0.597 µM (≈ 0.247 µg/mL), 0.0746 µM (≈ 0.0308 µg/mL) and 0.597 µM (≈ 0.247 µg/mL), respectively.
Regarding `CCn1cc(C(=O)OCC2=C(C(=O)O)N3C(=O)[C@@H](NC(=O)Cc4cccs4)C3SC2)c(=O)c2cc(F)c(N3CCN(C=O)CC3)cc21` (some centres not stated), the minimal inhibitory concentration (MIC) against Pseudomonas aeruginosa [1] was over 128 µg/mL; in the test on Pseudomonas aeruginosa [2], 16 µg/mL (≈ 23.4 µM); against Proteus vulgaris [3], 4 µg/mL (≈ 5.85 µM); with Streptococcus pneumoniae [6], 0.063 µg/mL (≈ 0.0921 µM); in the test with Staphylococcus aureus it was 4 µg/mL (≈ 5.85 µM).
In the case of `CO/N=C(\C(=O)N[C@@H]1C(=O)N2C(C(=O)O)=C(COC(C)=O)CS[C@H]12)c1csc(N)n1` [CEFOTAXIME], the MIC is under 0.008 µg/mL against Streptococcus pyogenes [5]; 64 µg/mL (≈ 141 µM) in the test with Pseudomonas aeruginosa [1]; 128 µg/mL (≈ 281 µM) against Pseudomonas aeruginosa [2]; 16 µg/mL (≈ 35.1 µM) in the test with Proteus vulgaris [11]; 0.016 µg/mL (≈ 0.0351 µM) against Streptococcus pneumoniae [6]; 0.06 µg/mL (≈ 0.132 µM) with Escherichia coli [12]. The molecule also returned an MIC with Staphylococcus aureus of 32 µg/mL (≈ 70.3 µM). Also, the ED50 in the test on Escherichia coli [13] came out at 1.7 mg/kg; in the test with Streptococcus pyogenes [14], 5.2 mg/kg.
Take `CCn1cc(C(=O)OCC2=C(C(=O)O)N3C(=O)[C@@H](NC(=O)/C(=N/OC)c4csc(N)n4)C3SC2)c(=O)c2ccc(C)nc21` (some centres not stated): the minimum inhibitory concentration (MIC) in the test with Pseudomonas aeruginosa [1] is over 128 µg/mL; with Pseudomonas aeruginosa [2] it was 64 µg/mL (≈ 102 µM); in the test with Proteus vulgaris [3], 4 µg/mL (≈ 6.37 µM); against Staphylococcus aureus, 8 µg/mL (≈ 12.7 µM).
Regarding `CN1CCN(c2c(F)cc3c(=O)c(C(=O)OCC4=C(C(=O)O)N5C(=O)[C@@H](NC(=O)/C(=N/OC(C)(C)C(=O)O)c6csc(N)n6)C5SC4)cn(CCF)c3c2F)CC1` (some centres not stated), the minimal inhibitory concentration (MIC) in the test on Streptococcus pyogenes [5] was 0.5 µg/mL (≈ 0.597 µM); in the test with Pseudomonas aeruginosa [1], 8 µg/mL (≈ 9.56 µM); against Pseudomonas aeruginosa [2], over 128 µg/mL; against Proteus vulgaris [11], 0.5 µg/mL (≈ 0.597 µM); with Streptococcus pneumoniae [6] it was 0.5 µg/mL (≈ 0.597 µM); with Staphylococcus aureus, 4 µg/mL (≈ 4.78 µM).
On to `CCn1cc(C(=O)O)c(=O)c2cc(F)c(N3CCCC3)cc21`, for which the minimum inhibitory concentration (MIC) with Pseudomonas aeruginosa [1] is over 128 µg/mL; in the test with Pseudomonas aeruginosa [7], 128 µg/mL (≈ 421 µM); against Proteus vulgaris [11] it was 1 µg/mL (≈ 3.29 µM); against Streptococcus pneumoniae [6], over 128 µg/mL; in the test on Staphylococcus aureus, 0.063 µg/mL (≈ 0.207 µM).
Consider `O=C(O)c1cn(-c2ccc(F)cc2)c2cc3c(cc2c1=O)OCO3`, for which the MIC in the test on Streptococcus pyogenes [5] is over 128 µg/mL; in the test on Pseudomonas aeruginosa [2] it was 0.5 µg/mL (≈ 1.53 µM); in the test on Proteus vulgaris [11] it was 0.5 µg/mL (≈ 1.53 µM); in the test with Streptococcus pneumoniae [6] it was 64 µg/mL (≈ 196 µM); in the test with Staphylococcus aureus, 1 µg/mL (≈ 3.06 µM).

The values are drawn from ChEMBL document CHEMBL1125107, “Cephalosporin 3'-quinolone esters with a dual mode of action” (J Med Chem, 1990).
